This test deals with G2/mitotic-specific cyclin-B1 (Homo sapiens) (UniProt P14635). Nature of the test: cyclin B degradation inhibitors, late-stage follow-up, selectivity assay for Wee1 degradation inhibitor project, cell-based, HeLa, luciferase fusion, luminescence, powder samples (AID 463186). The conditions noted are these: HeLa cyclin B-luciferase stability, at 0.1 µM, stronger effect = higher value. The method in brief:
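Material: HeLa cells with cyclin B–luciferase fusion / Read-out basis: average fold-change versus DMSO vehicle / Replication: quadruplicate wells per compound / Technique: luminescence of luciferase reporter / Compound dosing: single dose, nominal 0.1 µM / Benchmarks: DMSO vehicle-treated cells as reference / Schedule: 48 h transfection, then 20 h compound exposure at 37 °C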

Activity calls are given as the source filed them.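 How the source made its calls: active means mean luminescence fold change over vehicle of at least 10; inactive means the rest.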

Sequence of G2/mitotic-specific cyclin-B1 (Homo sapiens) (P14635 whole entry, looked up, the tested form may be a part): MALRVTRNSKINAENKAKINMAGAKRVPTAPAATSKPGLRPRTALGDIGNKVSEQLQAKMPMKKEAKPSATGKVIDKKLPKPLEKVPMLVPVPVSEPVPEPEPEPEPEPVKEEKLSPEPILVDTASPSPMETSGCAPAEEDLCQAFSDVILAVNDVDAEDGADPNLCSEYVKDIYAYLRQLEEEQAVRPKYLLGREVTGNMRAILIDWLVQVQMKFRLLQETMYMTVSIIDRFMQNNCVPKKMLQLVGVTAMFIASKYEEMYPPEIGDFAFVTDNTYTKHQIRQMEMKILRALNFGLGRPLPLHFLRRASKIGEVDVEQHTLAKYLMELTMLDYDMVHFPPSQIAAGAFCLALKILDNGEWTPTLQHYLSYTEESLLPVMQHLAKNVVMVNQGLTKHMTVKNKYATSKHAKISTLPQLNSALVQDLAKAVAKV

`c1ccc2[nH]c(CNc3nc(N4CCOCC4)nc4c3ncn4-c3ccsc3)nc2c1`: the fold change is 4.15 (inactive).
Then `O=[N+]([O-])c1cccc2[nH]c(CNc3nc(N4CCOCC4)nc4c3ncn4-c3ccsc3)nc12`, with 2.62 (inactive).

The values are drawn from PubChem BioAssay AID463186 (The Scripps Research Institute Molecular Screening Center, 2010).
